Measured values: ChEMBL document CHEMBL2331455, “Potent vasorelaxant analogs from chemical modification and biotransformation of isosteviol” (Eur J Med Chem, 2013)

Key:
Aorta = assay: Vasorelaxant activity in Sprague-Dawley rat aorta assessed as reduction of phenylephrine-induced contraction; assay type: functional, tissue-based
Summary of the method: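 Aortic rings held in HPSS (140 mM NaCl, 5 mM KCl, 2 mM CaCl2, 1 mM MgCl2, 5 mM HEPES, 11 mM glucose, pH 7.4) and equilibrated 2 h with several buffer changes. Isometric force changes were recorded continuously. Acetylcholine served as positive control.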

Vero = assay: Cytotoxicity against african green monkey Vero cells; assay type: cell-based; conditions: chlorocebus sabaeus

Row | EC50 (Aorta) [nM] | Structure (SMILES) | Activity (Vero)
1 | 4.88 | CC(=O)O[C@@H]1C[C@]23CC[C@H]4[C@@](C)(CCC[C@@]4(C)C(=O)O)[C@@H]2CC[C@@]1(C)C3 | 
2 | 59.7 | CC(=O)O[C@@H]1C[C@@]23C[C@]1(C)CC[C@H]2[C@]1(C)CCC[C@@](C)(C(=O)O)[C@H]1C[C@@H]3O | 
3 | 19.5 | CC(=O)O[C@@H]1C[C@]23CC[C@H]4[C@@](C)(CCC[C@@]4(C)C(=O)O)[C@@H]2CC[C@@]1(C)[C@@H]3O | 
4 | 29.1 | C[C@@]12CC[C@@H]3[C@@](CC[C@H]4[C@@]3(C)CCC[C@@]4(C)C(=O)O)(C[C@H]1O)C2 | 
5 | 57.4 | C[C@@]12CC[C@@H]3[C@@](CC[C@H]4[C@@]3(C)CCC[C@@]4(C)C(=O)O)(CC1=O)C2 [ISOSTEVIOL] | 

The next lines start with the compound.

Row | Structure (SMILES) | EC50 (Aorta) [nM] | Activity (Vero)
6 | C[C@@]12CC[C@H]3[C@]4(C)CCC[C@@](C)(C(=O)O)[C@H]4C[C@H](O)[C@]3(C[C@H]1O)C2 | 41.8 | 
7 | C[C@@]12CC[C@H]3[C@]4(C)CCC[C@@](C)(C(=O)O)[C@H]4C[C@@H](O)[C@]3(C[C@H]1O)C2 | 39.8 | 
8 | C[C@@]12CCC[C@@](C)(C(=O)O)[C@H]1CC[C@@]13C[C@@H](O)[C@@](C)(CC[C@@H]21)[C@@H]3O | 303 | 
9 | C[C@@]12CC[C@H]3[C@]4(C)CCC[C@@](C)(C(=O)O)[C@H]4C[C@H](O)[C@]3(CC1=O)C2 | 3.46 | Non-toxic
10 | CC(=O)OCC[N+](C)(C)C [ACETYLCHOLINE IODIDE] | 65 | 
